According to ChEMBL document CHEMBL3861962 (Eur J Med Chem, 2016):

Assays:
[1] = Drug metabolism in human liver microsomes assessed as formation of 4-(1,1,1,3,3,3-hexafluoro-2-hydroxypropan-2-yl)-N-(6-(2-hydroxyethoxy)-5-(2-methoxyphenoxy)-2,2'-bipyrimidin-4-yl)benzenesulfonamide at 5 uM in presence of NADPH after 30 mins by LC-MS/MS analysis; type: ADME; details: 0.5 h
Procedure, shortened: (§1)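 Substrate at 5 μM final in 100 mM potassium phosphate, pH 7.4, incubated with human liver microsomes or baculovirus-expressed recombinant CYP3A4, 2D6 or 2C9. Reaction started with 1 mM NADPH and run 0, 15 and 30 min at 37 °C. Stopped with ice-cold acetonitrile containing labetalol internal standard, then centrifuged. Supernatant analysed by LC-MS/MS on a C18 column at 40 °C. Blank was enzyme without substrate.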

[2] = target: T1, Endothelin receptor type B (Homo sapiens) (UniProt P24530); test: Agonist activity at human recombinant ETB receptor expressed in CHOK1 cells assessed as induction of Ca2+ mobilization at 10 nM by fluorimetric method relative to control; type: functional, cell-based; details: CHO-K1
T1 sequence (whole entry): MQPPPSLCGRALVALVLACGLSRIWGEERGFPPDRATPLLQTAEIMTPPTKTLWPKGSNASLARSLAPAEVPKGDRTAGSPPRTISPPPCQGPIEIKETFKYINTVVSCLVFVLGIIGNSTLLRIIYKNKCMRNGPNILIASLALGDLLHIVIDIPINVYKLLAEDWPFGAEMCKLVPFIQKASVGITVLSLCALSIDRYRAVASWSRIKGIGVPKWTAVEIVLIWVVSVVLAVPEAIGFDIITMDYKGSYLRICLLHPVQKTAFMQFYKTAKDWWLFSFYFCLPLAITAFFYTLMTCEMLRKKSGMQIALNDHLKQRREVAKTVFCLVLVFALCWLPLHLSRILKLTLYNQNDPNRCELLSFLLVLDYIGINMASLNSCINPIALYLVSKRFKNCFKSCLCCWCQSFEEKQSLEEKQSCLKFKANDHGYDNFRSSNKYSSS
Procedure, shortened: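 ETB functional assay run by Cerep in human recombinant CHO-k1 cells at 22 °C with fluorimetric read-out. Test solutions were 1, 10, 100 and 1000 nM. Agonist response is given as % of the control response to 100 nM endothelin-1. For antagonist mode, inhibition is given as % of the control endothelin-1 agonist response, with BQ-788 as reference antagonist.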

[3] = Drug metabolism in human liver microsomes assessed as formation of 4-(1,1,1,3,3,3-hexafluoro-2-methoxypropan-2-yl)-N-(6-(2-hydroxyethoxy)-5-(2-hydroxyphenoxy)-2,2'-bipyrimidin-4-yl)benzenesulfonamide at 5 uM in presence of NADPH after 30 mins by LC-MS/MS analysis; type: ADME; details: 0.5 h; procedure, shortened: as §1
[4] = Metabolic stability in human liver microsomes assessed as parent compound remaining at 5 uM in presence of NADPH after 30 mins by LC-MS/MS analysis; type: ADME; details: read-out: Stability
Procedure, shortened: (§2)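 Pooled human liver microsomes in 100 mM potassium phosphate, pH 7.4, with test compound at 5 μM final. Reaction started with 1 mM NADPH (final) and run at 37 °C in a shaking water bath for 0, 15 and 30 min. Stopped with an equal volume of ice-cold acetonitrile containing 0.6 μM labetalol as internal standard. Protein was spun out and the supernatant analysed by LC-MS/MS. Blank had no compound.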

[5] = target: T2, Cytochrome P450 3A4 (Homo sapiens, UniProt P08684); test: Drug metabolism assessed as human recombinant CYP3A4-mediated formation of 4-(1,1,1,3,3,3-hexafluoro-2-hydroxypropan-2-yl)-N-(6-(2-hydroxyethoxy)-5-(2-methoxyphenoxy)-2,2'-bipyrimidin-4-yl)benzenesulfonamide at 5 uM in presence of NADPH after 30 mins by LC-MS/MS analysis; type: ADME; details: recombinant enzyme, 0.5 h; procedure, shortened: as §1
T2 sequence (P08684 whole entry): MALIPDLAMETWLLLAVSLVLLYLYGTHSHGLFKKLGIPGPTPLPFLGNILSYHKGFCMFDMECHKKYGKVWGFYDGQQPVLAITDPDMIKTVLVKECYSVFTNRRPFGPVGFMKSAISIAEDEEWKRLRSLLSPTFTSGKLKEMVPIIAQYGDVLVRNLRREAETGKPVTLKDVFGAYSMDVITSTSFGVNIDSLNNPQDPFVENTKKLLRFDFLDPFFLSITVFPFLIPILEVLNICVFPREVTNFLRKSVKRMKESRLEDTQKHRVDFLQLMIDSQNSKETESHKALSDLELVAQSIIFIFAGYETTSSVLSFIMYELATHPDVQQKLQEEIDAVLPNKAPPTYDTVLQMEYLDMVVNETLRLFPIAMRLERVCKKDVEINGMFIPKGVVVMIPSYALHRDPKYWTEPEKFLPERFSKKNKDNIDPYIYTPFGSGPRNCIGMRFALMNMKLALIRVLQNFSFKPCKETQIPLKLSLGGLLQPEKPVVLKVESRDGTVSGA

[6] = target: T2, Cytochrome P450 3A4; test: Drug metabolism assessed as human recombinant CYP3A4-mediated formation of 4-(1,1,1,3,3,3-hexafluoro-2-methoxypropan-2-yl)-N-(6-(2-hydroxyethoxy)-5-(2-hydroxyphenoxy)-2,2'-bipyrimidin-4-yl)benzenesulfonamide at 5 uM in presence of NADPH after 30 mins by LC-MS/MS analysis; type: ADME; details: recombinant enzyme, 0.5 h; procedure, shortened: as §1
[7] = Drug metabolism in human liver microsomes assessed as formation of N-(6-(2-hydroxyethoxy)-5-(2-hydroxyphenoxy)-2,2'-bipyrimidin-4-yl)-4-(perfluoropropan-2-yl)benzenesulfonamide at 5 uM in presence of NADPH after 30 mins by LC-MS/MS analysis; type: ADME; details: 0.5 h; procedure, shortened: as §1
[8] = target: T2, Cytochrome P450 3A4; test: Drug metabolism assessed as human recombinant CYP3A4-mediated formation of N-(6-(2-hydroxyethoxy)-5-(2-hydroxyphenoxy)-2,2'-bipyrimidin-4-yl)-4-(perfluoropropan-2-yl)benzenesulfonamide at 5 uM in presence of NADPH after 30 mins by LC-MS/MS analysis; type: ADME; details: recombinant enzyme, 0.5 h; procedure, shortened: as §1
[9] = Drug metabolism in human liver microsomes assessed as formation of OH-substituted O-demethyl-4-(1,1,1,2,3,3,3-Heptafluoropropan-2-yl)-N-(6-(2-hydroxyethoxy)-5-(2-methoxyphenoxy)-2,2'-bipyrimidin-4-yl)benzenesulfonamide at 5 uM in presence of NADPH after 30 mins by LC-MS/MS analysis; type: ADME; details: 0.5 h; procedure, shortened: as §2
[10] = target: T2, Cytochrome P450 3A4; test: Drug metabolism assessed as human recombinant CYP3A4-mediated formation of OH-substituted O-demethyl-4-(1,1,1,2,3,3,3-Heptafluoropropan-2-yl)-N-(6-(2-hydroxyethoxy)-5-(2-methoxyphenoxy)-2,2'-bipyrimidin-4-yl)benzenesulfonamide at 5 uM in presence of NADPH after 30 mins by LC-MS/MS analysis; type: ADME; details: recombinant enzyme, 0.5 h; procedure, shortened: as §1

SMILES	Drug metabolism [1]	Activity [2] [%]	Drug metabolism [3]	remaining at 0.5 h, 5 µM [4] [%]	Drug metabolism [5]	Drug metabolism [6]	Drug metabolism [7]	Drug metabolism [8]	Drug metabolism [9]	Drug metabolism [10]
COc1ccccc1Oc1c(NS(=O)(=O)c2ccc(C(OC)(C(F)(F)F)C(F)(F)F)cc2)nc(-c2ncccn2)nc1OCCO	Metabolite_Detected	0	Metabolite_Detected	73.9	Metabolite_Detected	Metabolite_Detected	–	–	–	–
COc1ccccc1Oc1c(NS(=O)(=O)c2ccc(C(F)(C(F)(F)F)C(F)(F)F)cc2)nc(-c2ncccn2)nc1OCCO	–	-1	–	99	–	–	Metabolite_Detected	Metabolite_Detected	Metabolite_Detected	Metabolite_Detected
